Bioassay records from PubChem BioAssay.
HSF1 inhib: HSF1 inhibitors in luciferase reporter cells, primary screen, cell-based, NIH3T3, luminescence. NIH3T3-HGL HSE-luciferase, MG132-induced, luminescence 8 h; hits give low values. activity change, negative = inhibition, % at 7.5 µM (by protocol). 300,000 compounds, 0.77% hits;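 active = more than half of replicate wells show activity change below -50%, luminescence cut by over half; inconclusive = some wells, but at most half, below -50%; inactive = no replicate well below -50%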;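 note: luciferase reports HSF-1 transcriptional activity via heat shock element; 0% = median of DMSO wells and -100% = zero luminescence signal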
697 NFkB inh: inhibitors of PMA/ionomycin-induced NF-kB reporter, 697 cells, primary screen, B-cell NF-kB inhibitor project, cell-based, luminescence, uHTS. 330,000 compounds, 0.33% hits. inhibition, % at 4 µM. 697 B-cell NF-kB luciferase reporter, 16 h; in the data active = inhibition above about 35%
Jurkat NFkB inh: inhibitors of induced NF-kB luciferase reporter, primary screen, TCR NF-kB activation inhibitor project, cell-based, luminescence, uHTS; inhibition, % at 4 µM; AID 435003, 2010; Jurkat, PMA/ionomycin-induced NF-kB luciferase reporter; 330,000 compounds, 0.53% hits; in the data active = inhibition above about 50%
T cruzi inh: inhibitors of intracellular T. cruzi growth, primary screen, luminescence, NIH3T3 host cells | T. cruzi beta-gal in NIH3T3, 90 h | inhibition, % (concentration not given with the values) | 300,000 compounds, 1.4% hits | AID 1885, 2009;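 active = mean inhibition across valid replicates above about 55%, limit read from the data; inconclusive = mean below that limit but half or more replicates reach it; inactive = mean below it, under half of replicates reach it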;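 note: signal also drops with host cell toxicity which is not excluded here; 0% = plate median of DMSO wells and 100% = zero luminescence signal; higher percent means less beta-gal luminescence so fewer parasites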
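System: Mouse NIH/3T3 fibroblasts infected with β-gal-expressing T. cruzi Tulahuen C4 | Quantity: NIH/3T3 cells, 5,000 per well | Reagent: 5000 reporter trypomastigotes per well | Dosing: Compound pinned at 50 nL/well, DMSO | Schedule: 3 h host attachment, then at least 90 h co-culture | Detection: GalScreen luminescence, 60 min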
GPR7 antagonist: GPR7 receptor antagonists, primary screen, cell-based, fluorescence, single concentration; Neuropeptides B/W receptor type 1 (Homo sapiens), P48145; 290,000 compounds, 1.1% hits; inhibition, % at 4.4 µM; GPR7-expressing cells, fluorescence antagonist assay; in the data active = inhibition above about 16%, passing the limit was not always enough;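 note: cells stimulated with the agonist NPW; 0% = agonist with vehicle and 100% = vehicle without agonist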
Target sequence (P48145 whole entry, looked up): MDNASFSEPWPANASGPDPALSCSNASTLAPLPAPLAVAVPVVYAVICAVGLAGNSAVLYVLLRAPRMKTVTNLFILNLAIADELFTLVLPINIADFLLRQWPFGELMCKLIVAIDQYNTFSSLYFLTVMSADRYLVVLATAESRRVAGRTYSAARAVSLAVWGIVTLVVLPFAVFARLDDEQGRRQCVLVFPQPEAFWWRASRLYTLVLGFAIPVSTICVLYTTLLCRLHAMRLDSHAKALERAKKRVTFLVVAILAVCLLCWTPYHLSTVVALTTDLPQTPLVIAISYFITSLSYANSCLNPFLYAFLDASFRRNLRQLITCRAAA
HSF-1 act: HSF-1 activators, primary screen, NIH3T3-HGL cells, MG132 stress, luminescence, single point; NIH3T3-HGL HSF-1 luciferase reporter, 8 h; 100% = twice DMSO control signal; activation, % at 9 µM; 300,000 compounds, 1.7% hits;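 active = mean replicate activation of at least 50% with a set share of replicates each reaching 50%; inconclusive = only one of those two conditions met; inactive = mean below 50% and too few replicates reaching it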;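 note: 0% = median of the neutral control wells and 100% = twice that signal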
Starred values were filed as active, the others as inactive. Shown are actives, neighbours in structure and some others; about 4.8% of the full set was active somewhere.

For O=C1C(Cc2ccccc2)Nc2ncnc(N3CCc4ccccc4C3)c2N1Cc1ccc(Cl)cc1 (stereo not given) the results were HSF1 inhib 20, 697 NFkB inh -4, Jurkat NFkB inh 17, T cruzi inh 43 and HSF-1 act 30.
Screening CCc1nc2ccc(C(=O)O)cc2nc1CC returned HSF1 inhib -69*, 697 NFkB inh -84, Jurkat NFkB inh 0, T cruzi inh 4, GPR7 antagonist -4 and HSF-1 act -71.
Screening COc1ccc(C2CC(c3ccc(Br)cc3)=NN2C(=O)CSC2=NCCS2)cc1 (stereo not given) returned HSF1 inhib 9, 697 NFkB inh 21, Jurkat NFkB inh -17, T cruzi inh 48, GPR7 antagonist 2 and HSF-1 act 34.
Fc1cccc(Cc2noc(CN3CCCN(C4Cc5ccccc5C4)CC3)n2)c1 was read as HSF1 inhib -4, 697 NFkB inh 15, Jurkat NFkB inh 3, T cruzi inh 57*, GPR7 antagonist -2 and HSF-1 act -6.
For Cc1ccc(N2CC(C(=O)Nc3nc4ccc(S(C)(=O)=O)cc4s3)CC2=O)cc1 (stereo not given) the results were HSF1 inhib -80*, 697 NFkB inh -4, Jurkat NFkB inh 7, T cruzi inh -15, GPR7 antagonist 9 and HSF-1 act -84.
`c1ccc(CN2CCOCCOCCOCCOCC2)cc1` gave HSF1 inhib -3, 697 NFkB inh 5, Jurkat NFkB inh -35, T cruzi inh 9, GPR7 antagonist -7 and HSF-1 act -8.
Screening O=C(CCN1C(=O)/C(=C/c2ccccc2)SC1=S)NCCCN1CCOCC1 returned HSF1 inhib -2, 697 NFkB inh -22, Jurkat NFkB inh -16, T cruzi inh 55*, GPR7 antagonist -9 and HSF-1 act 1.
`Cc1ccc(C)c(N2CCN(CC(=O)Nc3ccc([N+](=O)[O-])cc3C(=O)Nc3ccccc3F)CC2)c1` gave HSF1 inhib -1, 697 NFkB inh -14, Jurkat NFkB inh 11, T cruzi inh 71*, GPR7 antagonist -6 and HSF-1 act 5.
`N#CCc1nc(CSc2nc3ccccc3s2)cs1` gave HSF1 inhib 7, 697 NFkB inh -23, Jurkat NFkB inh 9, T cruzi inh -10, GPR7 antagonist 16* and HSF-1 act 22.
COc1ccc(C(=O)/C=C/C(=O)N(CC(=O)NC2CCCCC2)Cc2ccc(F)cc2)c(O)c1 was read as HSF1 inhib inconclusive, T cruzi inh 59*, GPR7 antagonist -4 and HSF-1 act 8.
`CCN(CCCNC(=O)C1CCC(=O)N1Cc1ccccc1Cl)c1cccc(C)c1` (stereo not given) gave HSF1 inhib 56, 697 NFkB inh -17, Jurkat NFkB inh -33, T cruzi inh 2, GPR7 antagonist 11 and HSF-1 act 77*.
CSc1ncccc1C(=O)OCC(=O)NC(N)=O was read as HSF1 inhib 1, 697 NFkB inh -6, Jurkat NFkB inh -15, T cruzi inh -11, GPR7 antagonist -8 and HSF-1 act 1.
For Cc1csc(NC(=O)c2cc3c(s2)CCC3)n1 the results were HSF1 inhib 13, 697 NFkB inh 18, Jurkat NFkB inh -85, T cruzi inh 4, GPR7 antagonist -2 and HSF-1 act 54*.
`O=C(Nc1ccccn1)c1ccc(S(=O)(=O)N2CCCCCC2)cc1` gave HSF1 inhib 12, 697 NFkB inh -9, Jurkat NFkB inh -71, T cruzi inh 7 and HSF-1 act 12.
Cc1cc(C)n2nc(C(=O)OCC(=O)N(Cc3ccccc3)C(C)C)nc2n1 was read as 697 NFkB inh 10 and Jurkat NFkB inh 10.
For CN1C(=O)C(=O)/C(=C(/O)c2ccc(Br)cc2)C1c1ccccc1F (stereo not given) the results were HSF1 inhib -3, 697 NFkB inh 13, Jurkat NFkB inh -2, T cruzi inh -8, GPR7 antagonist 10 and HSF-1 act 8.
`CC(C)OP(=O)(c1ccc(N(C)C)cc1)C(O)c1ccc(C(C)C)cc1` (stereo not given) gave HSF1 inhib 0, 697 NFkB inh -2, Jurkat NFkB inh 5, T cruzi inh 11, GPR7 antagonist 9 and HSF-1 act 0.
Screening O=S(=O)(CC(CN1CCCCC1)N1CCCCC1)c1ccc2ccccc2c1 (stereo not given) returned HSF1 inhib 54, T cruzi inh 71*, GPR7 antagonist -1 and HSF-1 act 90*.
Screening OC(CN1CCN(Cc2ccccc2)CC1)c1ccc(Br)cc1 (stereo not given) returned HSF1 inhib -2, 697 NFkB inh -32, Jurkat NFkB inh -16, T cruzi inh 57* and HSF-1 act -9.
COc1ccccc1NC1=C(Cl)C(=O)N(C2CCCCC2)C1=O was read as HSF1 inhib -85*, 697 NFkB inh 11, Jurkat NFkB inh 14, T cruzi inh -6, GPR7 antagonist -11 and HSF-1 act -87.
O=C(OCn1ncc(Cl)c(Cl)c1=O)c1ccc(F)cc1 was read as HSF1 inhib -94*, 697 NFkB inh -31, Jurkat NFkB inh 32, T cruzi inh 63*, GPR7 antagonist -4 and HSF-1 act -94.
Screening Nc1c(C(=O)O)sc2nc(-c3ccccc3)cc(-c3ccc(Cl)cc3)c12 returned HSF1 inhib -47, 697 NFkB inh 16, Jurkat NFkB inh 9, T cruzi inh 4, GPR7 antagonist 8 and HSF-1 act -59.
`O=C(c1ccc2c(=O)n3c(nc2c1)CCCCC3)N1CCN(c2ccccc2)CC1` gave HSF1 inhib -7, 697 NFkB inh -8, Jurkat NFkB inh -6, T cruzi inh 6, GPR7 antagonist -11 and HSF-1 act -28.
`NC(=O)c1ccc(NC(=O)C#Cc2ccccc2)cc1` gave HSF1 inhib 51, 697 NFkB inh -24, Jurkat NFkB inh 25, T cruzi inh 9, GPR7 antagonist -3 and HSF-1 act 61*.
Screening COc1ccccc1Cn1c(=O)c2ccccc2n2c(SCc3csc(C)n3)nnc12 returned HSF1 inhib 10, 697 NFkB inh -1, Jurkat NFkB inh -11, T cruzi inh 36, GPR7 antagonist 1 and HSF-1 act 0.
Screening Cc1ccc(C(=O)N2CCCC(N3CCN(c4ccccc4C)CC3)C2)c(=O)[nH]1 (stereo not given) returned HSF1 inhib 3, 697 NFkB inh -4, Jurkat NFkB inh 2, T cruzi inh 9, GPR7 antagonist 2 and HSF-1 act 11.
